In ChEMBL document CHEMBL1821578, “Bioactive A-type proanthocyanidins from Cinnamomum cassia” (J Nat Prod, 2011):

Legend:
[1] = target: T1, Prostaglandin G/H synthase 2 (Homo sapiens) (UniProt P35354); test: Inhibition of human recombinant COX2 expressed in Sf9 cells at 10 ug/mL
T1 sequence (whole entry): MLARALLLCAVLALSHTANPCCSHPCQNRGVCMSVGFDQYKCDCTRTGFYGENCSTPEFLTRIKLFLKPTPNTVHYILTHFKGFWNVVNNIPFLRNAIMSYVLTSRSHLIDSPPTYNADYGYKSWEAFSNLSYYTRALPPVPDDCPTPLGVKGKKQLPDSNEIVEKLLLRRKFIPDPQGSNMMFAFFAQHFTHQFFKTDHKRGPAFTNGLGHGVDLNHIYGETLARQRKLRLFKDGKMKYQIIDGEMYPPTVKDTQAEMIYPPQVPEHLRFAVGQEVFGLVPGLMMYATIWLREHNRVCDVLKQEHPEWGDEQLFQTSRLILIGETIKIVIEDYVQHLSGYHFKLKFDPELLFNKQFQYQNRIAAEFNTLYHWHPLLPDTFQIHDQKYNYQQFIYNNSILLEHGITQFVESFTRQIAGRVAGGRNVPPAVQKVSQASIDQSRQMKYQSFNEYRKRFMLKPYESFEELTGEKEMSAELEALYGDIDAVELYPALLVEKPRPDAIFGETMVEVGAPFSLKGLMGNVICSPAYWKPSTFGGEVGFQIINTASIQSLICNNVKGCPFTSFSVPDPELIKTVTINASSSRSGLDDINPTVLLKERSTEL
Summary of the method: (§1)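 Enzyme: human recombinant COX-2 produced in Sf9 cells, assayed by a previously published procedure. Each compound was run in triplicate at three log-spaced levels (10, 100 and 1000 μg/mL). Inhibition of enzyme activity is the read-out.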

[2] = target: T1, Prostaglandin G/H synthase 2 (Homo sapiens); test: Inhibition of human recombinant COX2 expressed in Sf9 cells at 100 ug/mL; summary of the method: as §1
[3] = target: T1, Prostaglandin G/H synthase 2 (Homo sapiens); test: Inhibition of human recombinant COX2 expressed in Sf9 cells at 1000 ug/mL; summary of the method: as §1

Oc1cc(O)c2c(c1)O[C@@]1(c3ccc(O)c(O)c3)Oc3cc(O)c4c(c3[C@@H]2[C@H]1O)O[C@H](c1ccc(O)c(O)c1)[C@H](O)[C@H]4c1c(O)cc(O)c2c1O[C@H](c1ccc(O)c(O)c1)[C@@H](O)C2 (mixture of isomers) was tested, and the inhibition [1] was 2%, the inhibition [2] was 44% and the inhibition [3] was 95%.

For Oc1cc(O)c2c(c1)O[C@@]1(c3ccc(O)c(O)c3)Oc3cc(O)c4c(c3[C@@H]2[C@H]1O)O[C@H](c1ccc(O)c(O)c1)[C@H](O)[C@H]4c1c(O)cc(O)c2c1O[C@H](c1ccc(O)c(O)c1)[C@H](O)C2 (mixture of isomers), the inhibition [1] was 19%, the inhibition [2] was 27% and the inhibition [3] was 86%.

Oc1cc(O)c2c(c1)O[C@H](c1ccc(O)c(O)c1)[C@H](O)[C@H]2c1c(O)c2c(c3c1O[C@]1(c4ccc(O)c(O)c4)Oc4cc(O)cc(O)c4[C@H]3[C@H]1O)O[C@H](c1ccc(O)c(O)c1)[C@H](O)[C@H]2c1c(O)cc(O)c2c1O[C@H](c1ccc(O)c(O)c1)[C@@H](O)C2 (mixture of isomers) was tested, and the inhibition [1] was 38%, the inhibition [2] was 52% and the inhibition [3] was 97%.

Compound Oc1cc(O)c2c(c1)O[C@H](c1ccc(O)c(O)c1)[C@H](O)[C@H]2c1c(O)c2c(c3c1O[C@]1(c4ccc(O)c(O)c4)Oc4cc(O)cc(O)c4[C@H]3[C@H]1O)O[C@H](c1ccc(O)c(O)c1)[C@H](O)[C@H]2c1c(O)cc(O)c2c1O[C@H](c1ccc(O)c(O)c1)[C@H](O)C2 (mixture of isomers) has an inhibition [1] of 14%, an inhibition [2] of 86% and an inhibition [3] of 94%.
